Only some compounds are listed: those with a hit (about 1.9% of all), similar ones and a draw of the others.
MBD2 DNA inh: blocks human MBD2 binding to methylated DNA; hit rate 0.31% among 370,000; TR-FRET, MBD2 binding to methylated oligonucleotide; inhibition, % at 4.4 µM; in the data active = inhibition above about 13%
LEDGF integ inh: blocks HIV-1 LEDGF/p75-dependent DNA integration | TR-FRET IN-LEDGF/p75 DNA integration, Eu/Cy5 | inhibition, % at 3.7 µM | hit rate 0.64% among 370,000 | AID 743269;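 active = inhibition above the screen-wide mean plus 3 SD, cut at about 13% in these data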;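 note: signal is the Cy5 over europium emission ratio at 671 and 618 nm; 0% = plate median of compound wells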
Rin1 Abl inh: inhibitors of human Rin1-Abl protein interaction; TR-FRET Rin1/Abl binding, biochemical; inhibition, % at 7.35 µM; hit rate 0.4% among 360,000; in the data active = inhibition above about 5%, passing the limit was not always enough
TDP2 inh: blocks human TDP2 phosphodiesterase activity | O95551 | recombinant TDP2, T5PNP hydrolysis, p-nitrophenol absorbance 415 nm | inhibition, % at 12.8 µM | hit rate 0.34% among 370,000 | AID 720702;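 active = inhibition above the mean of all tested compounds plus 3 SD, set per campaign, cut at about 25% in these data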;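 note: 0% = DMSO with enzyme and 100% = buffer with substrate but no TDP2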
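System – recombinant human TDP2 · Quantity – TDP2 enzyme at 120 nM final · Doses – single concentration, 12.8 µM nominal, with 1% DMSO · Incubation – 2 h at 37 °C · Measured by – epi absorbance of p-nitrophenol freed from T5PNP by hydrolysis · Read-out – % inhibition relative to enzyme-containing and enzyme-free wells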
UHRF1 MBD2 ctr: human UHRF1 methylated DNA binding inhibitors; inhibition, % at 4.4 µM; UHRF1 binding to methylated oligo, TR-FRET; hit rate 0.75% among 370,000;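 note: UHRF1 SRA domain binding a hemimethylated CpG hairpin DNA probe; 0% = median of test compound wells and 100% = reference inhibitor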
UHRF1 ctr MBD2: UHRF1 methyl-oligo binding inhibition as MBD2 counter-screen. shares compounds with MBD2 DNA inh. UHRF1 binding to methylated oligonucleotide, TR-FRET. inhibition, % at 4.4 µM. hit rate 25% among 1,000;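 note: UHRF1 SRA domain binding a labeled hemimethylated CpG hairpin DNA; 0% = vehicle only and 100% = reference inhibitor with vehicle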
MBD2 DBD conf: MBD2-DBD methyl-DNA binding inhibition, TR-FRET confirmation | shares compounds with MBD2 DNA inh | hit rate 26% among 1,000 | AID 720531 | TR-FRET MBD2-DBD binding to methylated oligonucleotide | inhibition, % at 4.4 µM; in the data active = inhibition above about 14%
The depositor's hits bear a star; · = not tested or not shown. Cut-off read from the data, not from the text of the source, unless noted: active = inhibition above about 21%; inactive = the rest.

SMILES | MBD2 DNA inh | LEDGF integ inh | Rin1 Abl inh | TDP2 inh | UHRF1 MBD2 ctr | UHRF1 ctr MBD2 | MBD2 DBD conf
CCN(CC)S(=O)(=O)c1ccc(N2CCOCC2)c(NC(=O)c2ccc(C#N)cc2)c1 | 14.2* | -0.3 | 2.0 | 3.5 | 25.0* | 9.1 | 5.0
CC1(c2nnnn2Cc2ccccc2)CCC(=O)N1CCc1ccccc1F (configuration not stated) | 15.1* | -3.1 | · | -10.8 | 21.8* | 13.0 | 6.3
COc1ccc(C2OCCNC3C2C(=O)N(Cc2ccc(OC)cc2OC)C3Cc2ccccc2)cc1 (configuration not stated) | -1.1 | -3.2 | · | 6.3 | 5.8 | · | ·
COc1ccc(N2CC(C(=O)OCC(=O)Nc3cc(C)on3)CC2=O)cc1 (configuration not stated) | 19.6* | 3.0 | 1.7 | -7.8 | 41.1* | 9.7 | 2.5
Cc1cc(C)cc(C(=O)OCCCN(C)C2CN(Cc3cn(Cc4cccc(F)c4)nn3)S(=O)(=O)C2)c1 (configuration not stated) | -2.6 | 3.9 | · | -11.8 | 2.2 | · | ·
CC(C(=O)N1CCCc2ccccc21)N1CCN(S(=O)(=O)c2ccccc2F)CC1 (configuration not stated) | 2.7 | 5.2 | 1.0 | 2.2 | 4.4 | · | ·
CC(=O)Nc1sc2c(c1-c1nc3ccccc3s1)CCCN(C(C)C)C2 | 50.2* | 3.3 | · | -0.8 | 27.8* | 35.1* | 54.6*
O=C1N[C@@H](Cc2ccccc2)COC(=O)[C@@H](Cc2ccc(F)cc2)CC/C=C/C[C@H]1CC(=O)N(CCO)Cc1ccccc1 | 15.4* | -0.8 | 2.5 | -1.5 | 0.0 | 4.7 | 5.9
CC(=O)Nc1sc2c(c1-c1nc3ccccc3s1)CN(C(C)C)C2 | 14.1* | 0.4 | · | -0.1 | -4.6 | 11.1 | 28.5*
COc1ccc(Br)c(C(=O)Nc2nc3ccccc3[nH]2)c1 | 36.4* | 7.0 | 3.2 | -15.8 | 2.0 | 10.1 | 2.2
Cc1noc(C)c1Cn1nc(C(=O)O)c2ccccc2c1=O | 31.8* | 6.9 | -1.0 | -10.0 | 0.5 | 2.7 | 1.2
CC(=O)NC(Cc1ccccc1)P(=O)(O)O (configuration not stated) | 0.7 | 5.8 | · | -14.7 | 0.0 | · | ·
COCCCn1cc(CN2CC(N3CCN(C)CC3)CS2(=O)=O)nn1 (configuration not stated) | 13.5* | -1.8 | · | -2.0 | 19.6 | 12.3 | 6.0
Cc1ccc(-c2cc(-c3nnc4sc(COc5ccccc5)nn34)[nH]n2)cc1 | -0.8 | 0.2 | · | 3.3 | -3.0 | · | ·
COc1cc2cc(C(=O)N(C)C3CCS(=O)(=O)C3)[nH]c2cc1OC (configuration not stated) | 15.4* | 2.5 | -1.9 | 4.2 | 1.6 | 6.3 | 1.1
CC(C)[C@H]1/C(=C/C2CC2)N2C(=O)C[C@H](c3ccccc3)N=C2N1C | -3.0 | -1.2 | · | -3.0 | -1.6 | · | ·
Cc1ccc(-c2nc3s/c(=C\c4ccco4)c(=O)n3n2)cc1 | 14.5* | 11.6 | -1.9 | -4.4 | 30.3* | 11.6 | 4.9
CCC(=O)Nc1c(C#N)c2nc3ccccc3nc2n1C1CCCCC1 | -1.8 | 0.7 | -2.7 | 7.1 | -0.6 | · | ·
COC(=O)Cc1[nH]n(-c2nc3ccccc3s2)c(=O)c1C(C)=O | 3.8 | 2.9 | 3.9 | 17.4 | 5.3 | · | ·
COc1cccc(-n2c(=O)c3c(C)c(C(=O)N(C)C)sc3n(CC(=O)NCC3CCCO3)c2=O)c1 (configuration not stated) | 16.4* | -8.4 | -0.8 | -12.3 | -1.9 | 8.5 | 3.5
COc1ccc2nc(NC(=O)CN3C(=O)NC4(CCCCC4)C3=O)sc2c1 | -3.2 | -0.1 | 4.3 | 5.2 | -1.9 | · | ·
O=C(Cn1cc(COc2c(F)c(F)c(Br)c(F)c2F)nn1)c1ccc(O)cc1 | -2.0 | -2.7 | -2.3 | -7.0 | 3.7 | · | ·
Cc1ccc(C)c(C(=O)OCC(=O)Nc2cccc(S(=O)(=O)NC3=NCCCCC3)c2)c1 | 16.6* | 1.4 | -1.2 | 0.8 | 17.8 | 6.4 | 3.1
NC(=O)c1ccc(NC(=O)CSc2nncn2-c2ccccc2)cc1 | -1.8 | 0.5 | 0.0 | 7.5 | -0.5 | · | ·
CC1=NN(c2ccc(C(=O)O)cc2)C(=O)CC1 | -4.1 | 3.5 | 1.5 | -1.5 | 1.4 | · | ·
SMILES | MBD2 DNA inh | LEDGF integ inh | Rin1 Abl inh | TDP2 inh | UHRF1 MBD2 ctr | UHRF1 ctr MBD2 | MBD2 DBD conf
CN(C)CCN1CCN(C2CN(Cc3cn(Cc4ccccc4)nn3)S(=O)(=O)C2)CC1 (configuration not stated) | 14.8* | -2.5 | · | 4.8 | 20.4 | 6.1 | 7.9
CCN(C(=O)COC(=O)/C=C/c1cccc(Br)c1)C1CCS(=O)(=O)C1 (configuration not stated) | 15.9* | -0.4 | 5.8 | -9.2 | 28.4* | 7.4 | 0.0
C[C@@H]1C[C@H]2O[C@@H]2/C=C\C=C\C(=O)Cc2cc(O)cc(O)c2C(=O)O1 | 2.1 | 5.1 | · | 2.8 | 0.6 | · | ·
O=C(O)CCc1ccc(-c2cccs2)n1CC(=O)Nc1ccccc1C(F)(F)F | 27.6* | 0.8 | 0.4 | -25.5 | 1.1 | 0.1 | 3.7
CC(=O)Nc1sc2c(c1-c1nc3ccccc3s1)CCN(C)C2 | 28.4* | 2.1 | · | 0.2 | 0.8 | 15.4 | 41.6*
COc1ccc(C)cc1NC(=O)C1CCN(C(=O)c2ccco2)CC1 | 13.9* | 2.7 | 3.8 | -7.3 | -2.1 | 8.7 | 3.1
CC(C)CN1C(=O)C[C@@]2(C(=O)N(C)c3ccc(NS(=O)(=O)C4CC4)cc32)C1c1ccccc1 (some centres not stated) | 15.2* | 2.9 | · | 14.5 | 14.9 | 11.6 | 8.1
O=C(NC(Cc1ccccc1)C(=O)O)/C(=C\c1ccco1)NC(=O)c1ccccc1 (configuration not stated) | -3.0 | 7.2 | -0.5 | -1.9 | 0.2 | · | ·
CCCSc1nc(C)c(-c2csc(C(C#N)=C3CCCC3)n2)cc1C#N | 16.2* | 1.8 | -3.2 | -3.7 | 16.7 | 7.3 | 6.5
CC(C)(C)C(=O)O[C@@H]1CCC[C@@]2(C(=O)N(Cc3ccccc3)c3ccccc32)[C@H]1NC(=O)CCc1ccccc1 | -7.2 | 2.6 | · | -3.5 | -2.3 | · | ·
O=C(Nc1nnc(CCN2CCCCC2)s1)c1ccccc1Cl | 16.1* | 3.8 | 0.0 | -1.2 | 24.9* | 6.8 | 2.5
CC(=O)c1cc(-c2ccc(S(C)(=O)=O)cc2)c(=O)n2c1CCC2 | -3.7 | -2.8 | · | 0.3 | 0.8 | · | ·
COC(=O)c1ccc(OCC(=O)c2ccccc2)cc1 | 15.8* | 11.0 | 1.4 | 13.2 | 21.1* | 7.8 | 3.9
CC(C)C(=O)Nc1ccc(NC(=O)c2ccc3c(c2)OCO3)cc1 | 1.5 | -2.7 | -3.7 | 0.4 | -0.6 | · | ·
COc1ccc2nc(NC(=O)CSC3=NCCS3)sc2c1 | -1.3 | 0.7 | 0.2 | 1.9 | -0.5 | · | ·
Oc1cccc(C=Nc2cccc3ccccc23)c1O | 1.2 | 9.2 | 3.3 | 13.0 | -2.4 | · | ·
Cc1cccc(C)c1NC(=O)[C@H]1CC(=O)O[C@@H]1c1ccccc1 | -3.8 | 2.8 | · | -2.3 | 0.1 | · | ·
Cc1cccc(CN2CCN(C3CN(Cc4cn(Cc5ccc(Cl)cc5)nn4)S(=O)(=O)C3)CC2)c1 (configuration not stated) | 13.2* | -3.5 | · | -9.7 | 15.1 | 5.7 | 5.1
O=C(NCCCNc1ccc(C(F)(F)F)cc1[N+](=O)[O-])c1cc(F)c(F)cc1Cl | 5.8 | 1.4 | 2.8 | -4.1 | -1.3 | · | ·
O=C(O)CSc1ncn[nH]1 | 13.5* | 3.2 | 1.3 | 5.2 | 15.3 | 7.0 | 0.6

Screening data: PubChem BioAssay, The Scripps Research Institute Molecular Screening Center
